Our source for the Analgesia and Jump latency time values is ChEMBL document CHEMBL1125469, “"Mixed inhibitor-prodrug" as a new approach toward systemically active inhibitors of enkephalin-degrading enzymes” (1992).

What all share (assay type): functional
Experiment [1] relates to Mus musculus. In words: Compound was evaluated for the percentage of analgesic effect in mice at the time of 15 min after intravenous administration of dose 5 mg/kg. Put shortly:
(§1)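 Mice on a hot plate held at 55 ± 0.5 °C inside a glass cylinder, tested 15 min after iv dosing. Read-out was latency to jump, with a 240 s cutoff. % analgesia = (test − control latency)/(cutoff − control latency) × 100. Groups compared by ANOVA followed by Dunnett's t test.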

The subject of experiment [2] is Mus musculus. Description: Compound was evaluated for the percentage of analgesic effect in mice at the time of 15 min after intravenous administration of dose 10 mg/kg. Put shortly: as §1
Experiment [3] deals with Mus musculus. Description: Compound was evaluated for the antinociceptive response after intravenous administration using hot-plat test (55+/-1 degree Celsius) in mice (for jump latency time) at the dose of 1 mg/kg. The method in brief:
as §1

The subject of experiment [4] is Mus musculus. Description: Compound was evaluated for the antinociceptive response after intravenous administration using hot-plat test (55+/-1 degree Celsius) in mice (for jump latency time) at the dose of 0 mg/kg. Put shortly: as §1
Experiment [5] relates to Mus musculus. In words: Compound was evaluated for the antinociceptive response after intravenous administration using hot-plat test (55+/-1 degree Celsius) in mice (for jump latency time) at the dose of 10 mg/kg. The method in brief: as §1
In experiment [6] the test system is Mus musculus. Description: Compound was evaluated for the antinociceptive response after intravenous administration using hot-plat test (55+/-1 degree Celsius) in mice (for jump latency time) at the dose of 5 mg/kg. Put shortly: as §1
Experiment [7] relates to Mus musculus. In words: Compound was evaluated for the percentage of analgesic effect in mice at the time of 15 min after intravenous administration of dose 1 mg/kg. Put shortly:
as §1

Experiment [8] has as its system Mus musculus. Description: Compound (20 mg/kg) was evaluated for the antinociceptive response after intravenous administration using hot-plat test (55+/-1 degree Celsius) in mice(for jump latency time) at the dose of 0.57*10e-6 mol/mouse. Put shortly:
as §1

Experiment [9] has as its system Mus musculus. Description: Compound (20 mg/kg) was evaluated for the percentage of analgesic effect in mice at the time of 15 min after intravenous administration of dose 0.57*10e-6 mol/mouse. The method in brief: as §1
Experiment [10] concerns Mus musculus. In words: Compound was evaluated for the percentage of analgesic effect in mice at the time of 15 min after intravenous administration of dose 0.75*10e-6 mol/mice and 0.46*10e-6 mol/mice respectively. Put shortly: as §1
For experiment [11], the system named is Mus musculus. Description: Compound was evaluated for the antinociceptive response after intravenous administration using hot-plat test (55+/-1 degree Celsius) in mice (for jump latency time) at the dose of 0.75*10e-6 mol/mice and 0.46*10e-6 mol/mice respectively. The method in brief:
as §1

Take `CC(=O)SCC(Cc1ccccc1)C(=O)NCC(=O)SC[C@@H](N)Cc1ccccc1` (stereo not given in full): the Analgesia in experiment [1] amounted to 13%; in [2] it was 63%; in experiment [7] it was 9%. Besides, the Jump latency time came to 74.1 s in [3], 56.7 s in [4], 143 s in [5] and 80.4 s in experiment [6].

In turn, `N[C@H](CSC(=O)CCC(=O)SCC(Cc1ccccc1)C(=O)NCC(=O)OCc1ccccc1)Cc1ccccc1` (stereo not given in full) came in with an Analgesia in experiment [2] of 12%. Also, the Jump latency time in [4] is 48.7 s; in experiment [5], 71.7 s; in [6], 46.5 s.

Turning to `CSCCC(N)CSSCC(Cc1ccccc1)C(=O)NC(Cc1ccccc1)C(=O)OCc1ccccc1` (stereo not given), the Jump latency time in experiment [8] is 236 s. Besides, the Analgesia in [9] was found to be 92.1%.

`CSCCC(N)CSSCC(N)CCSC.O=C(NC(Cc1ccccc1)C(=O)OCc1ccccc1)C(CSSCC(Cc1ccccc1)C(=O)NC(Cc1ccccc1)C(=O)OCc1ccccc1)Cc1ccccc1` (stereo not given): the Analgesia in experiment [10] was 32.2%. The Jump latency time in [11] came out at 126 s.
